A selection: hits, their analogues and other compounds. The true share with any hit is near 2.1%.
beta cell repl = induces beta-cell replication in MIN6 cells | hit rate 0.29% among 330,000 | proliferation, % at 10 µM | MIN6 cells proliferation, ATPlite luminescence, 48 h; cells starved in 0.2% serum; 100% = growth in 10% serum;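 active = compounds whose signal lies at least 3.5 SD above the mean of all wells on their plate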
hiPSC survival = increases survival of single human iPS cells; hiPSC single-cell survival, ATPlite luminescence; 100% = ROCK inhibitor wells, 0% = DMSO; survival enhancement, % at 20 µM; hit rate 0.044% among 360,000; in the data active = survival enhancement above about 18%;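 note: cells exposed to compounds for 16 hours before the ATP read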
CRFBP-R2 block = CRF-BP/CRF-R2 complex antagonism; HEK293 CRF-R2/CRF-BP, CRF-induced calcium fluorescence; inhibition, % at 11.8 µM; hit rate 0.59% among 350,000; AID 588475;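 active = inhibition of the ligand-induced calcium signal above about 50% at the single tested concentration, limit read from the data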
CRFBP-R2 agonist = CRF-BP/CRF-R2 complex agonism | HEK293 CRF-R2/CRF-BP, calcium dye fluorescence (FLIPR); percent of saturating CRF peptide response | activation, % at 13.2 µM | hit rate 0.46% among 350,000;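 active = activation of at least 50%, plus an integration ratio under a set limit after plate pattern correction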
H9c2 protect = modulators protecting cardiomyocytes from myocardial damage; protection from H2O2 cell death, % at 20 µM; hit rate 0.63% among 360,000; H9c2 cardiomyocytes, H2O2 injury protection, ATPLite, 2 h;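 active = compounds giving at least 50% protection of heart cells from peroxide-induced death in the single-dose screen, raw or plate-pattern-corrected value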
UCH37 inh = inhibitors of human deubiquitinating enzyme UCH37 | hit rate 0.33% among 330,000 | purified proteasome/UCH37, Ub-AMC cleavage fluorescence | Q9Y5K5 | inhibition, % (no concentration beside the values);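 active = mean inhibition over replicate wells above about 20%, limit read from the data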
Target sequence (Q9Y5K5 whole entry, looked up): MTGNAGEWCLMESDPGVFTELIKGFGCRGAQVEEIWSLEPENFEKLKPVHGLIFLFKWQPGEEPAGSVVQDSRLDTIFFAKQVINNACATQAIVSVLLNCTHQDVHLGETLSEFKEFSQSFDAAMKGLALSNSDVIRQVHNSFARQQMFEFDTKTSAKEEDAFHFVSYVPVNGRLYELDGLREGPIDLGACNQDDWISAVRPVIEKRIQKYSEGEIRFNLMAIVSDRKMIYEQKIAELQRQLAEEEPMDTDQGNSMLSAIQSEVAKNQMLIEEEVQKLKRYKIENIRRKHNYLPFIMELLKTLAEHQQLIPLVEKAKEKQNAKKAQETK
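Signal – fluorescence, ex 355 nm, em 460 nm · System – Proteasome-bound UCH37 · Input – 0.15 nM proteasome as dispensed · Timing – 30 min preincubation with enzyme, 25 min cleavage at room temperature · Read-out basis – percent inhibition of cleavage signal versus uninhibited and no-proteasome wells · Medium – Tris-HCl pH 7.4 with ATP-MgCl2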
Of the large screens only hits and unclear results are named; the others gave an inactive call.

O=C(CCc1nc2ccccc2c(=O)[nH]1)NCCN1C(=O)S/C(=C\c2ccccc2Cl)C1=O	none
O=C1c2cccc3c(O)ccc(c23)C(=O)N1c1ccc(Cl)cc1	none (no result: UCH37 inh)
CC(Cc1ccccc1)=NNC(=O)c1ccccn1	none (no result: beta cell repl, hiPSC survival, CRFBP-R2 block, CRFBP-R2 agonist, H9c2 protect)
Nc1nonc1-n1nnc(C(=O)NN=Cc2ccoc2)c1-c1ccccc1	none (no result: beta cell repl, hiPSC survival, CRFBP-R2 block, CRFBP-R2 agonist, H9c2 protect)
CCn1c(SCC(=O)N2CCN(c3ccccc3)CC2)nc2c(c1=O)SC(C)C2 (stereo unspecified)	H9c2 protect 58
CCN1C/C(=C\c2cccc([N+](=O)[O-])c2)C(=O)/C(=C/c2cccc([N+](=O)[O-])c2)C1	hiPSC survival 55.8 (no result: beta cell repl)
CCOc1ccc(S(=O)(=O)n2nnc3ccccc32)cc1C	none (no result: hiPSC survival, H9c2 protect)
Cc1ccc(SCCC(=O)N/N=C/c2ccccc2O)cc1	H9c2 protect 65.0 (no result: UCH37 inh)
Cc1[nH]n(-c2ccccc2)c(=O)c1C=NNC(=O)C1COc2ccccc2O1 (stereo unspecified)	none (no result: beta cell repl, hiPSC survival, CRFBP-R2 block, CRFBP-R2 agonist, H9c2 protect)
COc1ccc(-c2ccc3c(c2)S(=O)(=O)c2cccc(C(=O)NC[C@@H]4CCCO4)c2C3=O)cc1OC	H9c2 protect 63.2
CCOC(=O)C1=C(CCc2ccccc2)NC(=O)NC1c1cccc([N+](=O)[O-])c1 (stereo unspecified)	CRFBP-R2 block 58
COc1ccc(NC(=O)c2cc(-c3cc(OC)c(OC)c(OC)c3)nc3ccccc23)cc1OC	H9c2 protect 63.1
COc1ccc(NS(=O)(=O)c2cccs2)cc1S(=O)(=O)N1CCOCC1	none
COC(=O)CCC(=NNc1ccc(Cl)c(Cl)c1)C(=O)OC	none (no result: beta cell repl, hiPSC survival, CRFBP-R2 block, CRFBP-R2 agonist, H9c2 protect)
O=C(COC(=O)c1ccncc1)Nc1cc(Cl)ccc1Cl	CRFBP-R2 block 52
O=C(CCC(=O)N1CCN(C2CCCC2)CC1)Nc1nnc(C(F)(F)F)s1	none
CC(C)(C)OC(=O)NCC12C=CC(O1)C1C(=O)N(Cc3ccccc3)C(=O)C12 (stereo unspecified)	H9c2 protect 80
C(=Nn1cnc2ccccc21)c1cccnc1	none (no result: beta cell repl, hiPSC survival, CRFBP-R2 block, CRFBP-R2 agonist, H9c2 protect)
COC(=O)CCCC1=CC2=C(c3ccccc3)C(=O)C(C)(OC(=O)C3CCCC3)C(=O)C2=CN1CCc1ccccn1 (stereo unspecified)	CRFBP-R2 block 56.8
Cc1nn(-c2ccccc2)c(N)c1Sc1cccc([N+](=O)[O-])c1	none
O=c1cc[nH]c2c(Cl)cccc12	CRFBP-R2 block 92
COc1ccc(NC(=O)C(=O)NN=C(C)CC(=O)Nc2cc(C)ccn2)c(OC)c1	none (no result: beta cell repl, hiPSC survival, CRFBP-R2 block, CRFBP-R2 agonist, H9c2 protect)
N#C/C(=C\c1ccc(N2CCOCC2)o1)c1nc2ccccc2[nH]1	CRFBP-R2 agonist 95 (no result: UCH37 inh)
O=C(Nc1ccccc1C(=O)Nc1ccccc1C(=O)O)c1ccccc1	CRFBP-R2 block 53
COc1ccc(C=NNC(=O)c2ccc(NC(=O)C3CCCCC3)cc2)cc1O	none (no result: beta cell repl, hiPSC survival, CRFBP-R2 block, CRFBP-R2 agonist, H9c2 protect)
c1ccc2c(CN3CCOCC3)csc2c1	none
O=C(NN=Cc1ccc(Cl)cc1)c1cc(-c2cccnc2)nc2ccccc12	none (no result: beta cell repl, hiPSC survival, CRFBP-R2 block, CRFBP-R2 agonist, H9c2 protect)
O=C(NN=Cc1ccc(OCC(=O)N2CCCCC2)cc1)c1ccccc1	none (no result: beta cell repl, hiPSC survival, CRFBP-R2 block, CRFBP-R2 agonist, H9c2 protect)
C=CCN1C(=O)/C(=C/C=C2/N(CC)c3ccc(S(=O)(=O)N(C)C)cc3N2CC)SC1=S	CRFBP-R2 agonist 164.5
C#CCOCCOCCOCCNc1nc(N2CCN(C(=O)CCCCCCCCCCNC(=O)[C@H](CCCCN)n3cc(CCO)nn3)CC2)nc(N2CCN(C(=O)CCCCCCCCCCNC(=O)[C@H](CCCN=C(N)N)n3cc(C[C@@H](C)CC)nn3)CC2)n1	none
CC1CC(C)CN(C(=O)COC(=O)c2ccc([N+](=O)[O-])o2)C1 (stereo unspecified)	none
Cc1ccc(S(=O)(=O)n2nnc3ccccc32)c(C)c1C	CRFBP-R2 block 92.9
COc1ccc(N2CCN(C(=O)c3csc4ccccc34)CC2)cc1	CRFBP-R2 block 119.3
Cn1cc(C(=O)NN=CC2=C(N3CCOCC3)/C(=C/c3ccc([N+](=O)[O-])cc3)CC2)ccc1=O	none (no result: beta cell repl, hiPSC survival, CRFBP-R2 block, CRFBP-R2 agonist, H9c2 protect)
COC(=O)c1ccc(CSc2nc3ccccc3c(=O)n2-c2ccccc2)o1	CRFBP-R2 block 52.6
C=CCn1c(CNc2ccccc2)nnc1SCC(=O)N/N=C/c1ccccc1O	H9c2 protect 62.6 (no result: UCH37 inh)
COc1cccc(C=NNC(=O)C(=O)N2CCCCCC2)c1OC	none (no result: beta cell repl, hiPSC survival, CRFBP-R2 block, CRFBP-R2 agonist, H9c2 protect)

Compound activity deposited in PubChem BioAssay by several laboratories.
